Values after ≈ are worked out from the molar mass of the structure shown. Values joined by “and” are separate entries in the source; they are usually repeats but may differ in a detail not shown here. Equal entries are not always repeated. Active and inactive are the calls of the source. The calls are words filed in the database; no cut-off is given here.
Experiments:
Pseudomonas aeruginosa [1] = test: Antibacterial activity against Pseudomonas aeruginosa MTCC 2488 incubated for 14 to 16 hrs by micro broth dilution method; type: functional; settings: time 14-16 hrs
Outline: (§1)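 Broth microdilution. E. coli and P. aeruginosa grown in LB, S. aureus in BHI, to mid-log phase at 37 °C with shaking. Cells washed and resuspended in PBS, then exposed to graded compound concentrations at 10^6 CFU/mL at 37 °C for 14–16 h. OD600 read. MIC is the lowest concentration with no visible growth or OD close to the bacteria-free control. Repeated thrice at the MIC.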

Escherichia coli [2] = test: Bactericidal activity against Escherichia coli MTCC 1687 incubated for 24 hrs by micro broth dilution method; type: functional
HaCaT [3] = test: Cytotoxicity against human HaCaT cells after 24 hrs by MTT assay; type: cell-based
[4] = Therapeutic index, ratio of IC50 for human HaCaT to MIC for Escherichia coli; type: toxicity; settings: HaCaT cells, read-out: TI
Staphylococcus aureus [5] = test: Bactericidal activity against Staphylococcus aureus assessed as membrane damage incubated for 5 hrs by cFDA-SE dye based fluorescence microscopic analysis; type: functional, organism-based
Outline: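 S. aureus cultured and harvested, then exposed to compound (buffer-only control) for 5 h. Cells washed and diluted to 10^6 CFU/mL, stained separately with 30 μM PI or 10 μM cFDA-SE for 30 min, and viewed by fluorescence microscopy.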

[6] = Aggregation property of the compound in aqueous medium assessed as formation of spherical aggregates by FE-TEM analysis; type: physicochemical; settings: buffer
Outline: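 Lipid aggregates prepared in PBS pH 7.4 by film hydration, not extruded, then diluted to half concentration. Applied to carbon-coated copper grid for 1 min, uranyl acetate stain, excess wicked off. Grid dried overnight at 30 °C and imaged by TEM at 200 kV.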

Escherichia coli [7] = test: Bactericidal activity against Escherichia coli MTCC 1687 assessed as fragmented cell morphology incubated for 5 hrs by FESEM analysis; type: functional, organism-based
Outline: (§2)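 S. aureus MTCC 96 and E. coli MTCC 1687 harvested by centrifugation (5000 rpm, 5 min) and washed. Exposed to compound for 5 h alongside untreated control. Cells washed with water, drop-cast on foil, air-dried, mounted on carbon tape, gold double-coated, and imaged by FESEM.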

Staphylococcus aureus [8] = test: Antibiofilm activity against Staphylococcus aureus MTCC 96 assessed as inhibition of biofilm formation incubated for overnight by crystal violet staining assay; type: functional, organism-based; settings: dose 6.25-100 µM
Outline: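 S. aureus MTCC 96 grown and exposed to compound as in the MIC assay, then incubated overnight. Planktonic cells removed, wells rinsed with PBS and air-dried. Stained with 1% (v/v) crystal violet for 20 min, dried, dye taken up in 95% ethanol, and absorbance read at 590 nm.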

Cell membrane [9] = test: Induction of membrane depolarization in Staphylococcus aureus MTCC 96 assessed as increase in fluorescence intensity at 0 to 4 uM by DiSC3-5 dye based fluorescence assay; type: subcellular; settings: dose 0-4 µM
Outline: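 Mid-log S. aureus MTCC 96 resuspended in 10 mM HEPES with 50 mM glucose and loaded with 0.4 μM (final) DiSC3(5) for 1 h. KCl added to 100 mM, 10 min wait, then compound at 0, 2 or 4 μM or 30 μM valinomycin as positive control. Fluorescence recorded at excitation 620 nm, emission 650 nm.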

Staphylococcus aureus [10] = test: Bactericidal activity against methicillin resistant Staphylococcus aureus […] by micro broth dilution method; type: functional
[11] = Drug release in PBS at pH 7.4 assessed as tetracyclin release incubated for 60 hours by fluorometric method; settings: buffer, pH 7.4, 60 h
Staphylococcus aureus [12] = test: Bactericidal activity against Staphylococcus aureus MTCC 96 […] by micro broth dilution method; type: functional
Staphylococcus aureus [13] = test: Bactericidal activity against Staphylococcus aureus MTCC 96 assessed as fragmented cell morphology incubated for 5 hrs by FESEM analysis; type: functional, organism-based; outline: as §2
Staphylococcus aureus [14] = test: Antibacterial activity against methicillin resistant Staphylococcus aureus incubated for 14 to 16 hrs by micro broth dilution method; type: functional; settings: time 14-16 hrs
Outline: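 MRSA grown in BHI broth at 37 °C with shaking to mid-log phase, harvested, PBS-washed and resuspended in PBS; 10^6 CFU mL−1 incubated with serially varied compound concentrations at 37 °C for 14–16 h; OD600 read. MIC is the lowest concentration with no visible growth or OD near the bacteria-free control; repeated thrice.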

Staphylococcus aureus [15] = test: Antibacterial activity against Staphylococcus aureus MTCC 96 incubated for 14 to 16 hrs by micro broth dilution method; type: functional; settings: time 14-16 hrs; outline: as §1
Pseudomonas aeruginosa [16] = test: Bactericidal activity against Pseudomonas aeruginosa MTCC 2488 incubated for 24 hrs by micro broth dilution method; type: functional
Cell membrane [17] = test: Disruption of bacterial cell membrane in Staphylococcus aureus MTCC 96 assessed as increase in PI uptake by measuring increase in fluorescence intensity by PI dye based spectrofluorometric analysis; type: subcellular; settings: time 1-3 hrs, TDE = time-dependent effect
Outline: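 S. aureus MTCC 96 grown overnight and diluted in medium to 10^6 CFU/mL. Compound added, then incubated at 37 °C, 180 rpm. Samples taken at 1, 2 and 3 h, washed in PBS, stained with 30 μM PI for 30 min, washed again. Fluorescence read at excitation 535 nm, emission 617 nm.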

[18] = Drug release in PBS at pH 7.4 assessed as amoxicillin release incubated for 60 hours by fluorometric method; settings: buffer, pH 7.4, 60 h
Escherichia coli [19] = test: Antibacterial activity against Escherichia coli MTCC 1687 incubated for 14 to 16 hrs by micro broth dilution method; type: functional; settings: time 14-16 hrs; outline: as §1
[20] = Therapeutic index, ratio of IC50 for human HaCaT to MIC for Staphylococcus aureus; type: toxicity; settings: HaCaT cells
[21] = Hemolytic activity against human erythrocytes incubated for 1 hr by UV-vis spectroscopic method; type: ADME, cell-based, Erythrocyte
Outline: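 Erythrocytes from fresh human blood spun at 1500 rpm for 10 min, PBS-washed, made to 5% haematocrit. Serial compound dilutions incubated with the cells for 1 h at 37 °C. Buffer served as negative control and 0.5% Triton X-100 as positive control. After centrifugation, supernatant absorbance read at 410 nm and % haemolysis computed against both controls.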

[22] = Aggregation property of compound assessed as spherical aggregates size by dynamic light scattering analysis; type: physicochemical
Outline: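 Chloroform stock dried to a film by rotary evaporation, hydrated overnight at 50 °C in PBS (137 mM NaCl, 2.7 mM KCl, 8 mM Na2HPO4, 2 mM KH2PO4, pH 7.4), then vortexed and intermittently sonicated to unilamellar vesicles. Hydrodynamic diameter and zeta potential measured by DLS at 25 °C in buffers of different pH.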

HaCaT [23] = test: Cytotoxicity against human HaCaT cells up to 100 uM after 24 hrs by MTT assay; type: cell-based
Pseudomonas aeruginosa [24] = test: Antibacterial activity against Pseudomonas aeruginosa after 24 hrs by microdilution method; type: functional
[25] = Solubility of compound in PBS at pH 7.4; type: physicochemical; settings: buffer
Escherichia coli [26] = test: Synergistic antibacterial activity against Escherichia coli assessed as amoxicillin MIC encapsulated by compound; type: functional
Outline: (§3)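 Antibiotic-loaded liposomes (film hydrated with tetracycline or amoxicillin in PBS, freeze–thaw, vortexing, unloaded drug removed by centrifugation) tested by the same broth microdilution protocol: mid-log cells in PBS at 10^6 CFU/mL, 37 °C, 14–16 h, OD600.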

Staphylococcus aureus [27] = test: Synergistic antibacterial activity against Staphylococcus aureus assessed as amoxicillin MIC encapsulated by compound; type: functional; outline: as §3
Escherichia coli [28] = test: Synergistic antibacterial activity against Escherichia coli assessed as tetracyclin MIC encapsulated by compound; type: functional; outline: as §3
Staphylococcus aureus [29] = test: Synergistic antibacterial activity against Staphylococcus aureus assessed as tetracyclin MIC encapsulated by compound; type: functional; outline: as §3

| MIC (Pseudomonas aeruginosa [24]) | Compound | MIC (Pseudomonas aeruginosa [1]) | MIC (Staphylococcus aureus [14]) | MIC (Staphylococcus aureus [15]) | MIC (Escherichia coli [19]) | also measured |
| --- | --- | --- | --- | --- | --- | --- |
|  | CCCCCCCCCCCC[S+](C)Cc1cc(C[n+]2ccccc2)cc(C[S+](C)CCCCCCCCCCCC)c1.F[B-](F)(F)F.F[B-](F)(F)F.F[B-](F)(F)F (stereo unspecified) | 12 µM | 6.3 µM | 6.3 µM | 7.5 µM | MBC (Escherichia coli [2]): 10 µM; IC50 (HaCaT [3]): 27 µM; selectivity ratio [4]: 3.6; Activity (Staphylococcus aureus [5]): Active; Activity [6]: Active; Activity (Escherichia coli [7]): Active; Activity (Staphylococcus aureus [8]): Dose-dependent effect; Activity (Cell membrane [9]): Active; MBC (Staphylococcus aureus [10]): 12.5 µM; Activity [11]: 40%; MBC (Staphylococcus aureus [12]): 12.5 µM; Activity (Staphylococcus aureus [13]): Active; MBC (Pseudomonas aeruginosa [16]): 24 µM; Activity (Cell membrane [17]): Tde; Activity [18]: 60%; selectivity ratio [20]: 4.3; HC50 at 1 h [21]: 29 µM; Activity [22]: 270 nm |
|  | CCSCc1cc(CSCC)cc(C[n+]2ccccc2)c1 | > 100 µM | > 100 µM | > 100 µM | > 100 µM |  |
|  | CCCCCCCCCCCC[S+](C)Cc1cc(Cn2cc(CS(=O)(=O)O)nn2)cc(C[S+](C)CCCCCCCCCCCC)c1.F[B-](F)(F)F.F[B-](F)(F)F (stereo unspecified) | 25 µM | 25 µM | 10 µM | 12 µM | MBC (Escherichia coli [2]): 20 µM; MBC (Staphylococcus aureus [10]): > 100 µM; MBC (Staphylococcus aureus [12]): 12.5 µM; Activity (HaCaT [23]): Non-Toxic; MBC (Pseudomonas aeruginosa [16]): 50 µM; HC50 at 1 h [21]: 35 µM |
|  | CCCCCCCCCCCCSCc1cc(CSCCCCCCCCCCCC)cc(C[n+]2ccccc2)c1 | > 100 µM | > 100 µM | > 100 µM | > 100 µM |  |
|  | CC[S+](C)Cc1cc(C[n+]2ccccc2)cc(C[S+](C)CC)c1.F[B-](F)(F)F.F[B-](F)(F)F.F[B-](F)(F)F (stereo unspecified) | > 100 µM | > 100 µM | > 100 µM | > 100 µM | solubility [25]: Soluble |
|  | CCCCCCCCCCCCSCc1cc(CN=[N+]=[N-])cc(CSCCCCCCCCCCCC)c1 | > 100 µM | > 100 µM | > 100 µM | > 100 µM |  |
|  | CC1(C)S[C@@H]2[C@H](NC(=O)[C@H](N)c3ccc(O)cc3)C(=O)N2[C@H]1C(=O)O [AMOXICILLIN] | 4.3 µM (≈ 1.57 µg/mL) | > 50 µM | 6.8 µM (≈ 2.48 µg/mL) | 11 µM (≈ 4.02 µg/mL) | IC50 (HaCaT [3]): 29.4 µM; MIC (Escherichia coli [26]): 1.7 µM; MIC (Staphylococcus aureus [27]): 1.2 µM |
| 15.6 µg/mL and 30.9 µM | N=C(NCCCCCCNC(=N)NC(=N)Nc1ccc(Cl)cc1)NC(=N)Nc1ccc(Cl)cc1.O=C(O)[C@H](O)[C@@H](O)[C@H](O)[C@H](O)CO |  |  |  |  |  |
|  | CCCCCCCCCCCCSCc1cc(CSCCCCCCCCCCCC)cc(Cn2cc(CS(=O)(=O)O)nn2)c1 | > 100 µM | > 100 µM | > 100 µM | > 100 µM |  |
| 6.25 µM and 3.9 µg/mL | CCCCCCCCN=c1ccn(CCCCCCCCCCn2ccc(=NCCCCCCCC)cc2)cc1.Cl.Cl [OCTENIDINE HYDROCHLORIDE] |  |  |  |  |  |
|  | CN(C)[C@@H]1C(O)=C(C(N)=O)C(=O)[C@@]2(O)C(O)=C3C(=O)c4c(O)cccc4[C@@](C)(O)[C@H]3C[C@@H]12 [TETRACYCLINE] | 14 µM (≈ 6.22 µg/mL) | > 100 µM | 4.2 µM (≈ 1.87 µg/mL) | 8.5 µM (≈ 3.78 µg/mL) | MIC (Escherichia coli [28]): 2 µM; IC50 (HaCaT [3]): 8 µM; MIC (Staphylococcus aureus [29]): 0.7 µM |
| 32 µg/mL | CCCCCCCCCCCCC[N+](C)(C)Cc1ccccc1.[Cl-] [BENZALKONIUM CHLORIDE] |  |  |  |  |  |

| Compound | MIC (Pseudomonas aeruginosa [24]) | MIC (Pseudomonas aeruginosa [1]) | MIC (Staphylococcus aureus [14]) | MIC (Staphylococcus aureus [15]) | MIC (Escherichia coli [19]) | also measured |
| --- | --- | --- | --- | --- | --- | --- |
| Oc1cc(Cl)ccc1Oc1ccc(Cl)cc1Cl [TRICLOSAN] | > 512 µg/mL |  |  |  |  |  |
